Experimental data reported in ChEMBL document CHEMBL4219238, “Design, synthesis, molecular modelling and in vitro cytotoxicity analysis of novel carbamate derivatives as inhibitors of Monoacylglycerol lipase” (Bioorg Med Chem, 2018).
Calls of active or inactive are those of the source. The rule behind the calls is not given here.

Assays:
[1] = target: T1, Monoglyceride lipase (Mus musculus, UniProt O35678); assay: Inhibition of MAGL in mouse B16-F10 cells using 7-HRA as substrate preincubated for 60 mins followed by substrate addition measured every 2.5 mins for 2 hrs by fluorescence assay; assay type: cell-based
T1 sequence (O35678 whole entry): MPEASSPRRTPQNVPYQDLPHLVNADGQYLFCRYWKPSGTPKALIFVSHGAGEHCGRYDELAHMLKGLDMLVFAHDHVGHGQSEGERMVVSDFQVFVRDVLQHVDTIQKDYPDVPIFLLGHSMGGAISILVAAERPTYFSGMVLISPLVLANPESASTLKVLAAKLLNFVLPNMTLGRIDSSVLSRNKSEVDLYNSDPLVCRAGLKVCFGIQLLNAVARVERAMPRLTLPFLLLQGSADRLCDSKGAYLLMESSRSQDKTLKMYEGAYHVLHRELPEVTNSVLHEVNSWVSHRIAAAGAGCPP

[2] = tested on: B16-F10; assay: Antiproliferative activity against mouse B16F10 cells at 10 uM after 48 hrs by Cyto Tracker red dye based flow cytometry; assay type: functional, cell-based
How it was run: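 B16-F10 cells (Iscove's medium, 10% heat-inactivated FBS, 37 °C, 5% CO2) exposed to compound or DMSO for 48 h, stained with CytoTrack Red 628/643 and analysed by flow cytometry. Proliferation index (average number of cells that an initial cell became) expressed as fold change over DMSO control; n = 3; one-way ANOVA with Tukey post-test.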

[3] = target: T2, Monoglyceride lipase (Homo sapiens, UniProt Q99685); assay: Inhibition of recombinant human MAGL using 7-HRA as substrate preincubated for 60 mins followed by substrate addition by fluorescence assay
T2 sequence (Q99685 whole entry): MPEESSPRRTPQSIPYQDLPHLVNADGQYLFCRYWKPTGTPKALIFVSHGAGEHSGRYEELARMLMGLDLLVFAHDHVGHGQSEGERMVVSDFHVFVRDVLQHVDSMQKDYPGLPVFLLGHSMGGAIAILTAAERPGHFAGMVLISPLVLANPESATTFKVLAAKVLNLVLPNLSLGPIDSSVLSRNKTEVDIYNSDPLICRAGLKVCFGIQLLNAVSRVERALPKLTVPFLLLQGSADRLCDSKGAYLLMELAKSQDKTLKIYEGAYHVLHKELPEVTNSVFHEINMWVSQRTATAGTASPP

[4] = tested on: MCF7; assay: Induction of apoptosis in human MCF7 cells at 10 nM after 48 hrs by Annexin V-FITC/propidium iodide staining based flow cytometry; assay type: functional, cell-based
[5] = tested on: MCF7; assay: Induction of apoptosis in human MCF7 cells at 10 uM after 48 hrs by Annexin V-FITC/propidium iodide staining based flow cytometry; assay type: functional, cell-based
How it was run: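 HEK293T (DMEM with 10% FBS) or MCF7 (DMEM/Ham's F-12 1:1, 10% FBS) cells treated 48 h with 10 μM compound or DMSO. Staining with Alexa Fluor 488 annexin V plus 5 μg/ml PI in HEPES/NaCl/CaCl2 binding buffer; 10,000 cells per sample read by flow cytometry; n = 3, mean ± S.E.M.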

[6] = target: T3, Fatty-acid amide hydrolase 1 (Homo sapiens) (UniProt O00519); assay: Inhibition of human FAAH at 10 uM using AAMCA as substrate preincubated for 1 hr followed by substrate addition measured after 30 mins by fluorescence assay relative to control
T3 sequence (whole entry): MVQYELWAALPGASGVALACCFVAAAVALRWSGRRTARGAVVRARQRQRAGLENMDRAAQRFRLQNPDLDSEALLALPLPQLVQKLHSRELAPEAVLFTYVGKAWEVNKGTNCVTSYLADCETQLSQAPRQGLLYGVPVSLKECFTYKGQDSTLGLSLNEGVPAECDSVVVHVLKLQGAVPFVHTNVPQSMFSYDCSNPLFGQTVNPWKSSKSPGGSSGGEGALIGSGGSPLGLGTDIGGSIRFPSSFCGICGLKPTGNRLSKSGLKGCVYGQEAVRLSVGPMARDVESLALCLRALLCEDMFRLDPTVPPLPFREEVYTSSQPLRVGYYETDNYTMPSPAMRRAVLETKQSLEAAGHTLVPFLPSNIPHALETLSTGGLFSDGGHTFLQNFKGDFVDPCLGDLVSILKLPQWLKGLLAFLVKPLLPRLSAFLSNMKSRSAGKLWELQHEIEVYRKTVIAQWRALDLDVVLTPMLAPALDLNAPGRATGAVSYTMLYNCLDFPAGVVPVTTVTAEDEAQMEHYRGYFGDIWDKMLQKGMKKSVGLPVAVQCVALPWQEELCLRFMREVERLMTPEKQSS
How it was run: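 Recombinant human FAAH (C-terminal His-tagged, Sf21), 1 U/well, in 50 mM Tris-HCl, 1 mM EDTA, pH 9, preincubated 1 h at room temperature with 10 μM compound (final). AAMCA added to 20 μM final; fluorescence (ex 360/em 460 nm) read every 3 min for 30 min. Rate by linear regression, no-enzyme background subtracted, normalised to no-inhibitor control.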

[7] = target: T4, Monoglyceride lipase (Homo sapiens) (UniProt Q99685); assay: Inhibition of recombinant human MAGL assessed as residual activity at 10 uM using 7-HRA as substrate preincubated for 60 mins followed by substrate addition by fluorescence assay relative to control
T4 sequence (whole entry): T2 sequence (Q99685 whole entry)
How it was run: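 Recombinant human MAGL (C-terminal His-tagged, E. coli), 25 ng/well, in 50 mM Tris-HCl pH 7.4, 1 mM EDTA, 10% DMSO final. Preincubated with inhibitor or DMSO 60 min at room temperature, then 5 μM 7-HRA (final) added. Resorufin fluorescence (ex 571/em 588 nm) converted via calibration curve. Rates from linear regression, no-enzyme background subtracted, normalised to no-inhibitor control. IC50 taken at 30 min by variable-slope sigmoid fit.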

[8] = target: T5, Monoglyceride lipase (Mus musculus) (UniProt O35678); assay: Inhibition of MAGL in mouse B16-F10 intact cells at 10 uM using 7-HRA as substrate preincubated for 6 hrs followed by substrate addition by fluorescence assay; assay type: cell-based
T5 sequence (whole entry): T1 sequence (O35678 whole entry)
How it was run: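 Intact B16-F10 cells cultured 6 h with compound or DMSO, homogenised 30 min at 4 °C in lysis buffer and spun 1,500 × g 5 min. 1 μg lysate assayed with 10 μM 7-HRA (ex 571/em 588 nm); 5-min values reported; mean ± SEM, n = 3.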

[9] = tested on: B16-F10; assay: Induction of apoptosis in mouse B16F10 cells assessed as live cells at 10 uM after 48 hrs by Annexin V-FITC/propidium iodide staining based flow cytometry (reference value: 88.04%); assay type: functional
[10] = tested on: B16-F10; assay: Induction of apoptosis in mouse B16F10 cells assessed as early apoptotic cells at 10 uM after 48 hrs by Annexin V-FITC/propidium iodide staining based flow cytometry (reference value: 1.75%); assay type: functional
[11] = tested on: B16-F10; assay: Induction of apoptosis in mouse B16F10 cells assessed as late apoptotic cells at 10 uM after 48 hrs by Annexin V-FITC/propidium iodide staining based flow cytometry (reference value: 7.39%); assay type: functional
[12] = tested on: B16-F10; assay: Induction of apoptosis in mouse B16F10 cells assessed as necrotic cells at 10 uM after 48 hrs by Annexin V-FITC/propidium iodide staining based flow cytometry (reference value: 2.62%); assay type: functional
[13] = target: T4, Monoglyceride lipase (Homo sapiens); assay: Inhibition of MAGL in human MCF7 cells at 10 uM using 7-HRA as substrate preincubated for 6 hrs followed by substrate addition by fluorescence assay; assay type: cell-based
How it was run: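 MCF7 cells cultured 6 h with 10 μM compound or DMSO, then lysed; MAGL activity measured on total cell lysate using the 7-HRA fluorogenic assay.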

[14] = target: T1, Monoglyceride lipase; assay: […] of MAGL in mouse B16-F10 cells using 7-HRA as substrate preincubated for 60 mins followed by substrate addition measured every 2.5 mins for 2 hrs by fluorescence assay; assay type: cell-based
[15] = tested on: MCF7; assay: Induction of apoptosis in human MCF7 cells at 20 uM after 48 hrs by Annexin V-FITC/propidium iodide staining based flow cytometry; assay type: functional, cell-based
How it was run: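 MCF7 cells grown in 50% DMEM high glucose / 50% Ham's F-12 with 10% heat-inactivated FBS at 37 °C, 5% CO2, then exposed 48 h to compound or DMSO vehicle. Cells stained with annexin V plus 5 µg/ml PI in HEPES/NaCl/CaCl2 binding buffer. Flow cytometry on 10,000 cells per sample. Apoptotic = AnnV+/PI− plus AnnV+/PI+. n=3, mean ± S.E.M.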

For `O=C(Nc1cccc(-c2ccccc2)c1)OCCc1ccccc1`, the IC50 ([1]; read-out: IC50) was 17.1 µM and the Activity [2] was “inactive”.
With `O=C(Nc1cccc(-c2ccccc2)c1)OCc1ccco1` the IC50 [3] was “Nd(Insoluble)” and the IC50 ([1]; b16-f10) was “Nd(Insoluble)”.
In the case of `COc1ccc(-c2ccc(-c3cn(C(=O)N4CCCCC4c4ccccc4)nn3)cc2)cc1` (configuration not stated), the Activity [4] is reported as “inactive”.
In the case of `CCCCCCCC/C=C\CCCCCCCC(=O)NCC`, the Activity [5] is reported as “inactive” and the inhibition [6] is reported as 99%.
Work on `O=C(Nc1cccc(-c2ccc(C(F)(F)F)cc2)c1)OCc1ccccc1` yielded an IC50 ([3]; read-out: IC50) of 4.5 µM, an Activity [7] of 82% and an IC50 ([1]; read-out: IC50) of 9.41 µM. For the same compound, the inhibition [8] was “Active”, the Activity [2] was “Active” and the Activity [9] was 64.51%. It also gave an Activity [10] of 9.89%, an Activity [11] of 22.65% and an Activity [12] of 2.96%. The inhibition [13] was “Active” and the inhibition [6] was 15%.
With `O=C(Nc1cccc(-c2ccc(F)cc2)c1)OCc1ccccc1` the IC50 ([1]; read-out: IC50) was 15.6 µM and the Activity [2] was “inactive”.
Work on `O=C(Nc1cccc(-c2ccccc2)c1)Nc1cccc(-c2ccccc2)c1` yielded an EC50 [14] of 5.76 µM.
`O=C(Oc1ccc([N+](=O)[O-])cc1)N1CCC(C(O)(c2ccc3c(c2)OCO3)c2ccc3c(c2)OCO3)CC1` was tested, and the Activity [15] was “Active”.
For `O=C(Nc1cccc(-c2ccc(C(F)(F)F)cc2)c1)OCC1CCCCC1`, the IC50 ([1]; read-out: IC50) was 17.4 µM and the Activity [2] was “inactive”.
`O=C(Nc1cccc(-c2ccccc2)c1)OCc1ccccc1` was tested, and the IC50 ([3]; read-out: IC50) was 11.1 µM, the IC50 ([1]; read-out: IC50) was 16.5 µM and the Activity [2] was “inactive”.
Work on `O=C(Nc1cccc(-c2ccccc2)c1)OC1CCCCC1` yielded an IC50 ([3]; read-out: IC50) of 9.1 µM, an Activity [7] of 66% and an IC50 ([1]; read-out: IC50) of 19.8 µM. The Activity [2] was “inactive”, the Activity [9] was 79.55% and the Activity [10] was 1.43%. For the same compound, the Activity [11] was 13.54% and the Activity [12] was 5.48%.
With `O=C(Nc1cccc(-c2ccc(F)cc2)c1)OCC1CCCCC1` the IC50 ([1]; read-out: IC50) was 26.7 µM and the Activity [2] was “inactive”.
